Cneo AK release: causes C. neoformans cell lysis | lysis activity, % at 15 µM | adenylate kinase release luminescence, 4 h; normalised: neutral wells 0, clomiphene wells 100 | AID 651654 | 360,000 tested, 0.2% active;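 active = mean lysis activity across replicates of at least 80%, whatever share of replicates individually reach that level; inactive = mean lysis activity below 80%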
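Schedule: static 4 h at 37 °C with compound, 1 h detection; system: C. neoformans cells; benchmarks: Clomiphene as positive control; buffer or medium: fresh YPD medium; measure: luminescence rise reflecting yeast cell lysis; measured by: luminescent adenylate kinase detection reagent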
PDI turbidity: inhibitors of human protein disulfide isomerase | PDI insulin aggregation turbidity, A650, 90 min | AID 588391 | inhibition, % at 10 µM | P07237 | 350,000 tested, 0.052% active;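 active = mean inhibition across replicates of 30% or more, whatever share of single replicates reach that level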
Target sequence (P07237 whole entry, looked up): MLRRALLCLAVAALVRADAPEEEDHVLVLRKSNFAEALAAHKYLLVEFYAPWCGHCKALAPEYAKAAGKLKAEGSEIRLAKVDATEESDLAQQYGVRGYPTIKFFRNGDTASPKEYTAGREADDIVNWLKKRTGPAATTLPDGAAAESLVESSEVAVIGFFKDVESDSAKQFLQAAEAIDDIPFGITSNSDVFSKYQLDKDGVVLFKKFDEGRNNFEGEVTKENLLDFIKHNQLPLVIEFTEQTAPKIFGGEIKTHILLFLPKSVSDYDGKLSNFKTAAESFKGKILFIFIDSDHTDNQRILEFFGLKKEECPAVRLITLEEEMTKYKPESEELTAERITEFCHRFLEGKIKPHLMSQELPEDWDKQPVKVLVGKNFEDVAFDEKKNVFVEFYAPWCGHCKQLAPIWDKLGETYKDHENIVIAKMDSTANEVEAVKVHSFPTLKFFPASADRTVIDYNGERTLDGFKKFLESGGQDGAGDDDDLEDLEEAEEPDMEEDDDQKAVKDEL
CFTR F508del cor: correctors of CFTR F508del function in bronchial epithelial cells. CFBE cells, YFP halide quenching; stimulated with forskolin plus potentiator P3; % fluorescence drop versus neutral controls. activity (quench increase), % at 7.58 µM. 350,000 tested, 0.36% active. AID 720511;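 active = mean added fluorescence quench of at least 8% versus neutral control, with both replicates also reaching 8%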;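 also: cells transiently co-express mutant CFTR-F508del with the halide-sensitive YFP; corrector assay measuring rescue of mutant channel to the surface after 24 h compound exposure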
Statin myotox sup: suppressors of simvastatin-induced myotoxicity in C2C12 myotubes | 330,000 tested, 0.78% active | rescue of ATP level, % at 7.49 µM | ATP luminescence, 48 h; scaled: DMSO 0, geranylgeraniol control 100 | AID 602340;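 active = mean ATP rescue above about 67%, or every replicate alone reaching that limit, limit read from the data, passing the limit was not always enough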;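 also: myotubes were challenged with 10 µM simvastatin during compound exposure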
DENV2 CPE rescue: protects cells from dengue virus 2 cytopathic effect; DENV2-infected cells, cytopathic effect rescue, plate reader; CPE inhibition, % at 9.99 µM; 350,000 tested, 1.7% active; AID 651640; in the data active = CPE inhibition above about 20%, passing the limit was not always enough; tested in BHK-21 cells;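 also: 0% = median of neutral control wells and 100% = median of positive control wells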
ERp5 inh: ERp5 (human) disulfide isomerase inhibition; ERp5 insulin aggregation, absorbance 650 nm, 90 min; Q15084; inhibition, % at 9.99 µM; 350,000 tested, 0.05% active; AID 651711;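 active = mean replicate inhibition above about 25%, with every replicate also reaching it, limit read from the data, passing the limit was not always enough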
The depositor's hits bear a star; · = no result shown. Sampled rows, rich in hits. Any-hit rate of the full collection: about 2.3%.

SMILES	Cneo AK release	PDI turbidity	CFTR F508del cor	Statin myotox sup	DENV2 CPE rescue	ERp5 inh
CC(OC(=O)c1ccc2c(=O)n3c(nc2c1)CCC3)C(=O)NC1CCCCC1C (stereo not drawn)	0	4	1	·	33*	-1
C[C@H]1CN([C@@H](C)CO)C(=O)Cc2cc(NC(=O)CCCCCC(=O)Nc3ccccc3N)ccc2O[C@@H]1CN(C)Cc1ccc2c(c1)OCO2	1	·	-1	49	-7	-5
O=C(c1ccco1)N(Cc1ccco1)c1ccc(O)cc1	-1	-5	·	118*	·	·
C[C@H](CO)N1C[C@H](C)[C@@H](CN(C)Cc2ccc(-c3ccccc3)cc2)Oc2ccc(NC(=O)Cc3cn(C)c4ccccc34)cc2C1=O	·	·	4	-3	5	-1
C[C@@H]1CN([C@@H](C)CO)C(=O)c2cccc(NS(C)(=O)=O)c2O[C@H]1CN(C)Cc1ccc(-c2ccccc2)cc1	5	·	4	-16	-7	0
CC(=NNC(=S)Nc1cccc(C)c1)c1ccccn1	·	-3	-2	·	1	-5
CO[C@H]1CN(C)C(=O)c2cc(NC(=O)Nc3cccc(F)c3)ccc2OC[C@@H](C)NC[C@H]1C	-6	·	1	6	5	2
C/C=C/c1cnc2c(c1)C(=O)N([C@H](C)CO)C[C@H](C)[C@@H](CN(C)C(=O)C1CCOCC1)O2	-3	·	1	1	-6	-4
Cc1c(/C=N/NC(=O)CNc2ccccc2)c2ccccn2c1C(=O)c1ccc(Cl)cc1	1	-15	·	·	·	·
CN1OC[C@@H]2CN(C(=O)NC3CCCCC3)[C@H](c3ccc(N4CCCCC4)cc3)C[C@@H]21	-1	·	-1	-5	22*	6
C[C@@H]1CN([C@@H](C)CO)S(=O)(=O)c2ccc(-c3ccncc3)cc2O[C@@H]1CN(C)C(=O)CC1CC1	-1	·	0	5	-1	-1
CNC[C@@H]1Oc2c(NC(=O)c3ccncc3)cccc2C(=O)N([C@@H](C)CO)C[C@@H]1C	-9	·	2	14	1	-2
O=C(c1cccc(F)c1)N1CC2(C1)[C@H](c1ccccc1)[C@H](CO)N2C(=O)C1CCOCC1	·	·	-5	·	-6	-1
CCC(=O)c1ccc(OCc2ccccc2)c(OC)c1	·	6	·	15	·	·
CC(=O)NC[C@@H]1[C@@H](c2ccc(C3=CCCC3)cc2)[C@@H](CO)N1C(=O)C1CCC1	·	·	-1	·	6	-5
Cc1ccc(S(=O)(=O)Nc2ccc3c(c2)CC(=O)N([C@@H](C)CO)C[C@@H](C)[C@@H](CN(C)Cc2ccc(Cl)c(Cl)c2)O3)cc1	-7	·	11*	77*	-4	-4
C[C@H]1CN([C@@H](C)CO)C(=O)c2cccc(NC(=O)c3ccncc3)c2O[C@H]1CN(C)C(=O)Nc1ccccc1	14	8	-1	-3	16	-1
COCC#Cc1ccc(CC[C@H]2O[C@H]3CC[C@H](CO)O[C@H]3C[C@@H]2n2cc(C3(O)CCCC3)nn2)cc1	·	·	-1	·	2	·
C[C@@H]1CN([C@@H](C)CO)C(=O)Cc2cc(NC(=O)Nc3cccc4ccccc34)ccc2O[C@@H]1CN(C)Cc1ccc(C(=O)O)cc1	115*	·	0	6	49*	2
O=C(NC1CCN(C(=O)N2c3ccccc3Sc3ccccc32)CC1)c1ccccc1F	1	2	-2	76*	5	3
C[C@@H]1CCCCO[C@H](CN(C)C(=O)c2ccncc2)[C@H](C)CN([C@H](C)CO)C(=O)c2cc(NC(=O)CCC(F)(F)F)ccc2O1	82*	·	0	·	74*	·
COc1ccc(C)cc1C(=O)C1CC(C(=O)O)C(C)(C)C1C (stereo not drawn)	·	4	·	104*	·	·
Cc1ccccc1S(=O)(=O)N1CC[C@@H]2[C@H]1c1cc(-c3ccccc3F)ccc1N[C@@H]2CO	-5	·	3	-23	-13	2
Cc1cccc(OCCSCc2nc3ccccc3[nH]2)c1	-6	15	·	81*	·	·
O=C(NC1CCCC1)[C@H]1[C@H](CO)[C@H]2Cn3c(ccc(-c4cccnc4)c3=O)[C@@H]1N2CCc1ccccc1	-3	·	0	4	7	-3
C[C@@H]1CCCCO[C@@H](CN(C)S(=O)(=O)c2cccs2)[C@H](C)CN([C@H](C)CO)C(=O)c2cc(NC(=O)Nc3ccccc3)ccc2O1	-3	·	1	·	60*	-2
